Type in all cases: functional
One assay relates to Cryptococcus neoformans. The assay is described as follows: Antifungal activity against Cryptococcus neoformans ATCC BLS108 after 72 hrs by micro-broth dilution method. As to conditions: ATCC BLS108, 72 h. An outline of the steps: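 NCCLS M27-A2 microdilution on the ATCC BLS108 quality-control strain, tested in every assay. Compounds were taken up in DMSO, serially diluted in growth medium, inoculated and incubated at 35 °C. Growth was scored at 72 h. MIC80 is the first well with about 80% lower growth than the drug-free control well.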

In another assay the test system is Trichophyton rubrum. The assay is described as follows: Antifungal activity against Trichophyton rubrum after 7 days by micro-broth dilution method. The conditions noted are these: 168 h. In a few lines:
(§1)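 Broth microdilution following the NCCLS yeast reference method (M27-A2), run on clinical isolates of filamentous fungi. Compounds were dissolved in DMSO, serially diluted in growth medium, inoculated and incubated at 35 °C. Growth was read at 7 days. MIC80 is the first well with about 80% less growth than the drug-free well.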
(In general: Dilution methods test growth across graded concentrations, often in twofold steps.)

The subject of the next assay is Candida parapsilosis. In words: Antifungal activity against Candida parapsilosis ATCC 0306392 by micro-broth dilution method. The conditions noted are these: Lodderomyces parapsilosis. In a few lines:
(§2)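 Micro-broth dilution per NCCLS M27-A2. The C. parapsilosis strain is the ATCC 0306392 quality-control standard tested in each assay; the C. tropicalis strain is a clinical isolate. Compounds were in DMSO, serially diluted in growth medium, inoculated and incubated at 35 °C. MIC80 is the first well with about 80% growth reduction relative to the drug-free well.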

For a further assay, the system named is Candida albicans. The assay is described as follows: Antifungal activity against Candida albicans ATCC Y0109 after 24 hrs by micro-broth dilution method. As to conditions: ATCC Y0109, 24 h. An outline of the steps:
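Micro-broth dilution per NCCLS M27-A2 on the quality-control standard strain ATCC Y0109, included in each assay. Compounds were dissolved in DMSO, serially diluted in growth medium, inoculated and incubated at 35 °C, with growth read at 24 h. MIC80 is the first well showing roughly 80% growth reduction versus the drug-free well.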

The test system of a further assay is Aspergillus fumigatus. In words: Antifungal activity against Aspergillus fumigatus after 7 days by micro-broth dilution method. As to conditions: 168 h. In a few lines:
as §1

A further assay concerns Candida tropicalis. The assay is described as follows: Antifungal activity against Candida tropicalis by micro-broth dilution method. An outline of the steps: as §2
Assay [1] can be described thus: Antifungal activity against Fonsecaea compacta by micro-broth dilution method. An outline of the steps: as §1
A further assay deals with Nannizzia gypsea. The assay is described as follows: Antifungal activity against Microsporum gypseum after 7 days by micro-broth dilution method. The conditions noted are these: 168 h. An outline of the steps:
as §1

In brackets after ≈: the same amount, converted by molar mass.

This passage reports MIC80 results from ChEMBL document CHEMBL1799942, “Design, synthesis and antifungal activities of novel 1,2,4-triazole derivatives” (2011).

Regarding `CCCCC(=O)Nc1ccc(N2CCN(CC(O)(Cn3cncn3)c3ccc(F)cc3F)CC2)c(F)c1` (racemic), the MIC80 came to 1 µg/mL (≈ 1.94 µM) with Cryptococcus neoformans; 0.25 µg/mL (≈ 0.484 µM) against Trichophyton rubrum; 0.25 µg/mL (≈ 0.484 µM) with Candida parapsilosis; 0.0156 µg/mL (≈ 0.0302 µM) with Candida albicans; 1 µg/mL (≈ 1.94 µM) against Aspergillus fumigatus; 0.25 µg/mL (≈ 0.484 µM) in the assay on Candida tropicalis. In addition, the MIC80 stood at 1 µg/mL (≈ 1.94 µM) in assay [1] and 0.25 µg/mL (≈ 0.484 µM) against Nannizzia gypsea.

In the case of `CC(C)(C)C(=O)Nc1ccc(N2CCN(CC(O)(Cn3cncn3)c3ccc(F)cc3F)CC2)c(F)c1` (racemic), the MIC80 turned out to be 0.25 µg/mL (≈ 0.484 µM) with Cryptococcus neoformans; 0.0156 µg/mL (≈ 0.0302 µM) against Trichophyton rubrum; 0.0156 µg/mL (≈ 0.0302 µM) with Candida parapsilosis; 0.0156 µg/mL (≈ 0.0302 µM) in the assay on Candida albicans; 64 µg/mL (≈ 124 µM) in the assay on Aspergillus fumigatus; 0.0156 µg/mL (≈ 0.0302 µM) against Candida tropicalis. Besides, the MIC80 in assay [1] was 0.0625 µg/mL (≈ 0.121 µM); with Nannizzia gypsea, 0.0156 µg/mL (≈ 0.0302 µM).

Consider `CCCCCC(=O)Nc1ccc(N2CCN(CC(O)(Cn3cncn3)c3ccc(F)cc3F)CC2)c(F)c1` (racemic), for which the MIC80 amounted to 0.0625 µg/mL (≈ 0.118 µM) against Cryptococcus neoformans; 0.0156 µg/mL (≈ 0.0294 µM) against Trichophyton rubrum; 0.25 µg/mL (≈ 0.471 µM) in the assay on Candida parapsilosis; 0.0039 µg/mL (≈ 0.00735 µM) against Candida albicans; 1 µg/mL (≈ 1.88 µM) with Aspergillus fumigatus; 0.0625 µg/mL (≈ 0.118 µM) with Candida tropicalis. Besides, the MIC80 (in assay [1]; against Nannizzia gypsea) was 0.25 µg/mL (≈ 0.471 µM) each time.

With `CCCCCCC(=O)Nc1ccc(N2CCN(CC(O)(Cn3cncn3)c3ccc(F)cc3F)CC2)c(F)c1` (racemic), the MIC80 against Cryptococcus neoformans came out at 0.0625 µg/mL (≈ 0.115 µM); in the assay with Trichophyton rubrum, 0.0156 µg/mL (≈ 0.0286 µM); against Candida parapsilosis, 0.0625 µg/mL (≈ 0.115 µM); in the assay on Candida albicans, 0.00097 µg/mL (≈ 0.00178 µM); against Aspergillus fumigatus it was 1 µg/mL (≈ 1.84 µM); against Candida tropicalis, 0.0625 µg/mL (≈ 0.115 µM). The MIC80 in assay [1] amounted to 0.25 µg/mL (≈ 0.459 µM); against Nannizzia gypsea, 0.0625 µg/mL (≈ 0.115 µM).

For `CCCCCCCC(=O)Nc1ccc(N2CCN(CC(O)(Cn3cncn3)c3ccc(F)cc3F)CC2)c(F)c1` (racemic), the MIC80 was found to be 0.25 µg/mL (≈ 0.448 µM) against Cryptococcus neoformans; 0.0039 µg/mL (≈ 0.00698 µM) against Trichophyton rubrum; 0.0625 µg/mL (≈ 0.112 µM) against Candida parapsilosis; 0.0625 µg/mL (≈ 0.112 µM) against Candida albicans; 1 µg/mL (≈ 1.79 µM) against Aspergillus fumigatus; 0.0625 µg/mL (≈ 0.112 µM) in the assay with Candida tropicalis. The MIC80 came out at 0.25 µg/mL (≈ 0.448 µM) in assay [1] and 0.0625 µg/mL (≈ 0.112 µM) against Nannizzia gypsea.

As to `O=C(Cc1ccccc1)Nc1ccc(N2CCN(CC(O)(Cn3cncn3)c3ccc(F)cc3F)CC2)c(F)c1` (racemic), the MIC80 was found to be 1 µg/mL (≈ 1.82 µM) in the assay with Cryptococcus neoformans; 0.0039 µg/mL (≈ 0.00708 µM) in the assay on Trichophyton rubrum; 0.0625 µg/mL (≈ 0.114 µM) with Candida parapsilosis; 0.0156 µg/mL (≈ 0.0283 µM) with Candida albicans; 64 µg/mL (≈ 116 µM) against Aspergillus fumigatus; 0.0625 µg/mL (≈ 0.114 µM) against Candida tropicalis. For the same compound, the MIC80 in assay [1] stood at 0.0625 µg/mL (≈ 0.114 µM); in the assay with Nannizzia gypsea, 0.0156 µg/mL (≈ 0.0283 µM).

For the compound `C[C@@H]1[C@H](O)[C@@H](C)/C=C/C=C/C=C/C=C/C=C/C=C/C=C/[C@H](O[C@@H]2O[C@H](C)[C@@H](O)[C@H](N)[C@@H]2O)C[C@@H]2O[C@](O)(C[C@@H](O)C[C@@H](O)[C@H](O)CC[C@@H](O)C[C@@H](O)CC(=O)O[C@H]1C)C[C@H](O)[C@H]2C(=O)O` [AMPHOTERICIN B], the MIC80 in the assay on Cryptococcus neoformans turned out to be 1 µg/mL (≈ 1.08 µM); in the assay with Trichophyton rubrum, 1 µg/mL (≈ 1.08 µM); with Candida parapsilosis, 0.0156 µg/mL (≈ 0.0169 µM); in the assay with Candida albicans, 1 µg/mL (≈ 1.08 µM); in the assay with Aspergillus fumigatus, 4 µg/mL (≈ 4.33 µM); with Candida tropicalis it was 0.0625 µg/mL (≈ 0.0676 µM). For the same compound, the MIC80 was 16 µg/mL (≈ 17.3 µM) in assay [1] and 0.0039 µg/mL (≈ 0.00422 µM) against Nannizzia gypsea.

With `OC(Cn1cncn1)(Cn1cncn1)c1ccc(F)cc1F` [FLUCONAZOLE], the MIC80 worked out at 1 µg/mL (≈ 3.27 µM) in the assay on Cryptococcus neoformans; 0.25 µg/mL (≈ 0.816 µM) in the assay on Trichophyton rubrum; 1 µg/mL (≈ 3.27 µM) against Candida parapsilosis; 4 µg/mL (≈ 13.1 µM) with Candida albicans; 64 µg/mL (≈ 209 µM) in the assay on Aspergillus fumigatus; 1 µg/mL (≈ 3.27 µM) in the assay on Candida tropicalis. Besides, the MIC80 in assay [1] came out at 16 µg/mL (≈ 52.2 µM); against Nannizzia gypsea, 0.25 µg/mL (≈ 0.816 µM).

With `CCC(C)n1ncn(-c2ccc(N3CCN(c4ccc(OCC5COC(Cn6cncn6)(c6ccc(Cl)cc6Cl)O5)cc4)CC3)cc2)c1=O` (stereo not drawn) [ITRACONAZOLE], the MIC80 with Cryptococcus neoformans came out at 1 µg/mL (≈ 1.42 µM); against Trichophyton rubrum, 0.0156 µg/mL (≈ 0.0221 µM); in the assay with Candida parapsilosis, 0.25 µg/mL (≈ 0.354 µM); with Candida albicans, 1 µg/mL (≈ 1.42 µM); in the assay with Aspergillus fumigatus, 1 µg/mL (≈ 1.42 µM); against Candida tropicalis it was 0.25 µg/mL (≈ 0.354 µM). In addition, the MIC80 in assay [1] came to 0.25 µg/mL (≈ 0.354 µM); in the assay with Nannizzia gypsea, 0.0156 µg/mL (≈ 0.0221 µM).

In the case of `CC(=O)N1CCN(c2ccc(OCC3COC(Cn4ccnc4)(c4ccc(Cl)cc4Cl)O3)cc2)CC1` (stereo not drawn) [KETOCONAZOLE], the MIC80 was 0.0625 µg/mL (≈ 0.118 µM) with Cryptococcus neoformans; 0.0625 µg/mL (≈ 0.118 µM) with Trichophyton rubrum; 0.0625 µg/mL (≈ 0.118 µM) with Candida parapsilosis; 0.0625 µg/mL (≈ 0.118 µM) against Candida albicans; 1 µg/mL (≈ 1.88 µM) against Aspergillus fumigatus; 0.0625 µg/mL (≈ 0.118 µM) in the assay with Candida tropicalis. Moreover, the MIC80 was 0.0625 µg/mL (≈ 0.118 µM) in assay [1] and 0.0039 µg/mL (≈ 0.00734 µM) with Nannizzia gypsea.

Consider `C[C@@H](c1ncncc1F)[C@](O)(Cn1cncn1)c1ccc(F)cc1F` [VORICONAZOLE], for which the MIC80 was 0.0156 µg/mL (≈ 0.0447 µM) against Cryptococcus neoformans; 0.0039 µg/mL (≈ 0.0112 µM) with Trichophyton rubrum; 1 µg/mL (≈ 2.86 µM) with Candida parapsilosis; 0.0156 µg/mL (≈ 0.0447 µM) in the assay with Candida albicans; more than 64 µg/mL against Aspergillus fumigatus; 0.25 µg/mL (≈ 0.716 µM) with Candida tropicalis. Also, the MIC80 in assay [1] is 0.0156 µg/mL (≈ 0.0447 µM); in the assay with Nannizzia gypsea, 0.0039 µg/mL (≈ 0.0112 µM).

By MIC80 is commonly meant an inhibitory concentration at the 80% level, which refers to growth in some studies and to a panel of isolates in others. A lower MIC80 goes with greater potency.
